Source: PubChem BioAssay
pPAFAH inh – pPAFAH enzyme inhibitors, primary screen, biochemical, fluorescence polarization, human; recombinant pPAFAH, FP-rhodamine probe fluorescence polarization; inhibition, % at 3.39 µM; 330,000 compounds, 1.5% hits; AID 463082, 2010;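 active means inhibition above the mean inhibition across the screen plus 3 SD, cut at about 25% in these data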;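 further: inhibitors block binding of the rhodamine activity-based probe so polarization drops; 0% = enzyme with DMSO and 100% = wells lacking pPAFAH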
Target sequence (Q13093 whole entry, looked up): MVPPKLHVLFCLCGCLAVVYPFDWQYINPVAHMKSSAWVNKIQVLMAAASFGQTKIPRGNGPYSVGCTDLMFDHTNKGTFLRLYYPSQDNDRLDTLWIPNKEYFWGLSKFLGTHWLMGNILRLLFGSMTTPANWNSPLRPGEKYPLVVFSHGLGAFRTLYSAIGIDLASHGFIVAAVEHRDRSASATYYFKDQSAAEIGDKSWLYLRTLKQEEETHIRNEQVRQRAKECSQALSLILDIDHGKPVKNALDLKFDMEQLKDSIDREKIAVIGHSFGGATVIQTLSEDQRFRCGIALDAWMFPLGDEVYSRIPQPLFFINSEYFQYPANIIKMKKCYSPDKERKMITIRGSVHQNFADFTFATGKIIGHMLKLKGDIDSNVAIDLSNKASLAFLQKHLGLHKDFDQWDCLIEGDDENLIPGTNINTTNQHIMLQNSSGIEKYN
IMP-1 inh – IMP-1 metallo-beta-lactamase inhibitors, primary screen, biochemical, epi-absorbance readout, Pseudomonas aeruginosa enzyme. inhibition, % at 5.6 µM. purified IMP-1, nitrocefin hydrolysis, epi-absorbance fluorescence. metallo-beta-lactamase IMP-1 (Pseudomonas aeruginosa). 290,000 compounds, 0.45% hits;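 active means inhibition above the mean plus 3 SD of all compounds in the same screening run, cut at about 4.5% in these data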;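 further: 0% = IMP-1 with DMSO and 100% = DMSO wells lacking enzyme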
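System: purified recombinant IMP-1 beta-lactamase. Medium: Zinc- and detergent-supplemented HEPES buffer, pH 7.1. Compound: one 5.6 µM dose […]. Schedule: 15 min preincubation plus 25 min reaction at 25 °C. Technique: Epi-absorbance fluorescence, 480 nm excitation, 530 nm emission.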
PAFAH2 FP inh – PAFAH2 enzyme inhibitors, primary screen, biochemical, fluorescence polarization, human | inhibition, % at 3.39 µM | recombinant PAFAH2, FP-rhodamine activity probe | 340,000 compounds, 0.99% hits;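 active means inhibition above the mean over all tested compounds plus 3 SD, cut at about 30% in these data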;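 further: inhibitors block probe labeling of enzyme so polarization drops; 0% = enzyme with DMSO and 100% = wells lacking PAFAH2 protein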
PAFAH1B3 inh – PAFAH1B3 enzyme inhibitors, primary screen, biochemical, fluorescence polarization, human; Platelet-activating factor acetylhydrolase IB subunit alpha1 (Homo sapiens), Q15102; recombinant PAFAH1B3, FP-rhodamine probe; inhibition, % at 3.39 µM; 340,000 compounds, 0.28% hits;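 active means inhibition above the screen-wide average of all tested compounds plus 3 SD, cut at about 25% in these data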;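 further: 0% = enzyme with DMSO only and 100% = wells lacking PAFAH1B3 protein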
Target sequence (Q15102 whole entry, looked up): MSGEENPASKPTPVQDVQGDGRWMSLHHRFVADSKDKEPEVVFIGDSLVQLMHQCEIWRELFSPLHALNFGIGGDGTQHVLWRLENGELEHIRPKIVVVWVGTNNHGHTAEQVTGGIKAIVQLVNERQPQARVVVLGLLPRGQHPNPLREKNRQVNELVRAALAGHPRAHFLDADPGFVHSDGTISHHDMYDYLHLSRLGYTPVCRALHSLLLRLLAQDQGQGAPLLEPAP
VIM-2 inhibitor – VIM-2 metallo-beta-lactamase inhibitors, primary screen, biochemical, epi-absorbance readout, Pseudomonas aeruginosa enzyme. inhibition, % at 5.6 µM. purified VIM-2, nitrocefin hydrolysis, epi-absorbance fluorescence. 290,000 compounds, 0.89% hits;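 active means inhibition above the mean of all tested compounds plus 3 SD, cutoff set per screening run, cut at about 7.5% in these data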;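 further: red hydrolysis product quenches plate fluorescence so inhibitors raise well fluorescence; 0% = enzyme with DMSO and 100% = DMSO without enzyme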
PAFAH1B2 inh – PAFAH1B2 enzyme inhibitors, primary screen, biochemical, fluorescence polarization, human | Platelet-activating factor acetylhydrolase IB subunit alpha2 (Homo sapiens), P68402 | recombinant PAFAH1B2, FP-rhodamine activity probe | inhibition, % at 3.39 µM | 340,000 compounds, 1.2% hits | AID 492953, 2010;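 active means inhibition above the mean of all tested compounds plus 3 SD, cut at about 24% in these data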;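 further: 0% = enzyme with DMSO and 100% = wells lacking PAFAH1B2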
* hit, by the source's call; . = no result shown. Shown are actives, neighbours in structure and some others; about 3.6% of the full set was active somewhere.

SMILES | pPAFAH inh | IMP-1 inh | PAFAH2 FP inh | PAFAH1B3 inh | VIM-2 inhibitor | PAFAH1B2 inh
CC1=NNC(=O)C1Cc1ccccc1C (configuration not stated) | 1.9 | -1.9 | -3.0 | 2.2 | 6.7 | -2.0
Cc1ccc2[nH]c(=O)c3cc(C(=O)N(CCCOC(C)C)Cc4ccco4)sc3c2c1 | -10.0 | -3.0 | 6.6 | 1.2 | 8.1* | 6.6
COC(=O)c1ccc(NC(=S)Nc2ccc3ccccc3c2)cc1 | 7.1 | 5.2* | -7.5 | 7.0 | 1.9 | -2.4
CCOC(=O)C1=CNS(=O)(=O)NC1c1ccc(C(=O)OC)cc1 (configuration not stated) | 8.6 | . | -3.1 | 4.3 | . | 0.4
Cn1c(=O)oc2cc(S(=O)(=O)N3CCC(N4CCCCC4)CC3)ccc21 | 2.8 | -1.6 | -4.1 | 10.1 | -0.4 | 3.4
O=C(CN1C(=O)/C(=C/c2ccco2)SC1=S)Nc1ccc(O)c(C(=O)O)c1 | 33.1* | 3.0 | 14.5 | 19.2 | -2.6 | 4.3
COC(=O)COc1ccc(C(=O)Cn2c(NCCCO)nc3ccccc32)cc1 | 4.0 | . | -1.5 | -1.8 | . | -2.6
CN(C)/C=N/C1=C(C#N)C(c2ccc(Br)cc2)c2ccc3ccccc3c2O1 (configuration not stated) | 8.8 | 6.1* | -2.7 | -3.5 | -1.8 | 6.4
Cc1ccc2nc3c(c(Nc4cccc(O)c4)c2c1)CCC3 | 8.5 | -1.8 | 4.9 | 10.7 | 9.4* | 6.9
Cc1ccc(O)c(NC(=O)c2cc3nc4c(c(C(F)(F)F)n3n2)CCc2ccccc2-4)c1 | 6.1 | -2.0 | 0.1 | 3.9 | -0.9 | -2.8
Cc1nn2c3c(cnc2c1-c1ccccc1)C(=O)CCC3 | -5.5 | -3.5 | -4.2 | 8.2 | 0.8 | 2.9
Cc1ccc(CNC(=O)CCS(=O)(=O)c2ccc3c(c2)NC(=O)CS3)cc1 | 3.9 | -3.2 | 1.6 | 3.8 | -3.4 | 4.9
C[C@@H]1CN([C@H](C)CO)C(=O)Cc2cc(NC(=O)Nc3ccccc3)ccc2O[C@@H]1CN(C)Cc1ccc2c(c1)OCO2 | 0.0 | . | -12.4 | 17.7 | . | 4.1
NS(=O)(=O)c1cc(C(=O)O)cc(N2CCCC2)c1Oc1ccccc1 | 0.4 | . | -1.9 | -1.7 | . | 28.9*
CCOc1ccc(CCNC(=O)C2CC(C)=CCC2C(=O)O)cc1OCC (configuration not stated) | -0.1 | 37.6* | -5.0 | 4.5 | 0.2 | 1.9
CN(CCCNC(=O)CCC(=O)N1CCOc2ccccc21)Cc1ccccc1 | 2.2 | -4.9 | -4.1 | 6.2 | -3.3 | 5.5
Cc1csc(NC(=O)c2c(-c3c(F)cccc3Cl)noc2C)n1 | 32.8* | . | -3.1 | -4.3 | . | 4.6
N#Cc1cnc2nc(SCc3ccccc3)nn2c1 | 0.6 | -0.7 | 5.4 | 7.1 | 4.8 | 10.2
COC(=O)[C@@]12CCCCN1[C@H](c1ccc(-c3ccc(C(C)=O)cc3)c(OC)c1)[C@@H]1C(=O)N(C)C(=O)[C@@H]12 | -0.4 | . | -3.1 | 5.6 | . | 4.8
NS(=O)(=O)c1cc(C(=O)OCC(=O)Nc2ccc3c(c2)OCO3)ccc1Cl | 4.0 | . | 10.2 | -1.3 | . | 3.5
CCOC(=O)c1cc(-c2ccccc2)nc2nc(N(CC)CC)sc12 | 5.9 | -4.9 | -2.0 | -1.6 | -3.5 | -0.8
CC(C)CN1C(=O)C(=O)N(CC(=O)N(C)CC(=O)Nc2ccc(F)cc2)C1=O | 8.4 | . | 5.5 | -5.2 | . | 6.4
CCC(C)[C@H]1CNC(=S)N1CCc1cc(C(F)(F)F)cc(C(F)(F)F)c1 (some centres not stated) | 27.1* | -3.7 | -4.8 | 18.9 | -6.0 | 3.2
Cc1c(NC(=O)CSc2ccc(Cl)cc2)cccc1-c1nc2ncccc2o1 | 18.1 | -2.7 | -0.4 | 2.5 | -1.7 | 25.1*
O=C(O)c1cccc2c1/C(=N/Nc1ccc([N+](=O)[O-])cc1[N+](=O)[O-])c1ccccc1-2 | 6.5 | -1.6 | 2.0 | 4.8 | 2.2 | 10.6
SMILES | pPAFAH inh | IMP-1 inh | PAFAH2 FP inh | PAFAH1B3 inh | VIM-2 inhibitor | PAFAH1B2 inh
O=C(O)c1cccc(S(=O)(=O)NNc2ccccc2C(F)(F)F)c1 | 4.2 | 24.8* | 5.7 | 2.3 | 0.1 | 4.2
CCN(CC(=O)Nc1c(F)cccc1F)C(=O)c1ccc2ccccc2n1 | 0.9 | . | -4.8 | 10.1 | . | 0.8
CCN(CC)CCN1C(=O)/C(=C\c2ccc(Cl)c([N+](=O)[O-])c2)SC1=Nc1ccc(OC)cc1 | 0.4 | -1.1 | 3.8 | -0.5 | 8.0* | 1.0
Cn1c2ccccc2c2cc(/C=N/NC(=O)c3ccc(N)cc3)ccc21 | 31.4* | -2.5 | -4.6 | 12.4 | -3.2 | 11.7
Cc1ccc(S(=O)C(c2ccccc2)c2ccccc2)cc1 (configuration not stated) | . | . | -4.0 | 9.8 | . | 8.5
Cc1cc(/C=C(\C#N)C(=O)Nc2ccc(F)cc2)c(C)n1-c1ccc(N2CCOCC2)c([N+](=O)[O-])c1 | -1.1 | 5.0* | -12.9 | -1.7 | 0.7 | -4.0
O=C(CCCN1C(=O)/C(=C/c2cccs2)SC1=S)Nc1ccc(O)c(C(=O)O)c1 | . | -0.1 | . | . | 9.7* | .
COc1ccc(-c2cn(CCc3c[nH]c4ccccc34)nn2)cc1 | 10.3 | -2.9 | 3.3 | 3.1 | 1.1 | -1.7
O=C1c2ccccc2C(=O)N1CCCCN(C(=O)c1ccc([N+](=O)[O-])cc1)c1ccc(Cl)cc1 | 3.5 | 37.2* | -8.9 | 4.6 | 1.2 | -1.9
O=C(Nc1ccc(S(=O)(=O)Nc2ncccn2)cc1)C12CC3CC(CC(Cl)(C3)C1)C2 | 13.2 | . | 5.8 | 10.3 | . | 29.7*
O=C(CN1C(=O)NC2(CCCCCCC2)C1=O)NCc1ccc(Cl)cc1 | 3.0 | . | 0.7 | 2.4 | . | 9.1
CCOc1cc(C2Nc3cccc4cccc(c34)N2)ccc1O | 5.7 | -3.4 | 41.0* | 39.8* | -4.1 | 26.8*
Cn1c2ccccc2c2nnc(SCc3nnc(-c4ccccc4)o3)nc21 | 8.0 | -1.6 | . | . | -1.7 | .
Cc1cc(C(=O)NNC(=O)c2ccc(C)c([N+](=O)[O-])c2)c(C)o1 | . | . | 3.3 | -3.0 | . | 1.3
N#CC12COC3(CCCCC3C1(C#N)C#N)OC2=N (configuration not stated) | 5.5 | -1.5 | 37.7* | 34.8* | -1.7 | 20.4
